≈ marks a conversion by molar mass, not a printed value. Calls of active or inactive are those of the source. The calls are words filed in the database; no cut-off is given here.
Experiments:
[1] = (§1) Cmax in human plasma; assay type: ADME, organism-based; settings: plasma
Staphylococcus aureus [2] = assay: Antibacterial activity against normal phenotype Staphylococcus aureus at pH 7.4 after 24 hrs by broth microdilution method
Staphylococcus aureus [3] = assay: Antibacterial activity against Staphylococcus aureus SCV isolated from cystic fibrosis patient at pH 7.4 after 48 hrs by broth microdilution method in presence of thymidine; assay type: functional
How it was run: (§2)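 MIC by CLSI broth microdilution in cation-adjusted MH II broth. For oritavancin, 0.002% polysorbate-80 was added and non-tissue-culture-treated plates were used to limit binding to plastic. Plates were read at 24 h for normal and revertant strains and at 48 h for the SCV. Where stated, the SCV was tested with 100 mg/liter thymidine. Growth was aerobic.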

Staphylococcus aureus [4] = assay: Antibacterial activity against Staphylococcus aureus SCV isolated from cystic fibrosis patient at pH 7.4 after 48 hrs by broth microdilution method in absence of thymidine; assay type: functional; how it was run: as §2
Staphylococcus aureus [5] = assay: Antibacterial activity against Staphylococcus aureus SCV isolated from cystic fibrosis patient infected in human THP-1 cells assessed as log reduction of intracellular CFU level after 24 hrs in presence of thymidine; assay type: functional, organism-based
How it was run: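 SCV-infected THP-1 macrophages are exposed 24 h after phagocytosis to antibiotic, with 100 mg/liter thymidine added to the culture medium together with the drug. Read-out is change in log CFU per mg cell protein from the initial inoculum. Data are means ± SD, n = 3; significance by ANOVA with Tukey's test.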

Staphylococcus aureus [6] = assay: Antibacterial activity against revertant Staphylococcus aureus at pH 7.4 after 24 hrs by broth microdilution method
Staphylococcus aureus [7] = assay: Antibacterial activity against normal phenotype Staphylococcus aureus in cation-adjusted MH 2 broth at pH 5.5 after 24 hrs by broth microdilution method; assay type: functional
How it was run: (§3)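 MIC by CLSI broth microdilution in cation-adjusted MH II broth adjusted to pH 5.5. Readings were taken at 48 h for the SCV and at 24 h for the normal-phenotype strain.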

[8] = (§4) Fraction unbound in human plasma
Staphylococcus aureus [9] = assay: Antibacterial activity against Staphylococcus aureus SCV isolated from cystic fibrosis patient in cation-adjusted MH 2 broth at pH 5.5 after 48 hrs by broth microdilution method; assay type: functional; how it was run: as §3
Staphylococcus aureus [10] = assay: Antibacterial activity against Staphylococcus aureus SCV isolated from cystic fibrosis patient in cation-adjusted MH 2 broth assessed as log reduction of extracellular CFU after 5 hrs; assay type: functional
How it was run: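 Broth exposure to total drug levels mimicking human serum Cmax, same concentrations as the intracellular assay, for 5 or 24 h. Medium is CA-MH broth, with 0.002% polysorbate-80 when oritavancin is tested. Samples are plated on brain heart infusion agar and incubated 48 h before SCV colonies are counted. Read-out is Δlog CFU/ml from the initial inoculum.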

Staphylococcus aureus [11] = assay: Antibacterial activity against normal phenotype Staphylococcus aureus in infected in human THP-1 cells assessed as log reduction of extracellular CFU level after 24 hrs; assay type: functional, organism-based
Staphylococcus aureus [12] = assay: Antibacterial activity against revertant Staphylococcus aureus infected in human THP-1 cells assessed as log reduction of extracellular CFU level after 24 hrs; assay type: functional, organism-based
Plasma [13] = assay: as §1; assay type: ADME, organism-based; settings: in vivo
Plasma [14] = assay: as §4
Staphylococcus aureus [15] = assay: Antibacterial activity against Staphylococcus aureus SCV isolated from cystic fibrosis patient infected in human THP-1 cells assessed as log reduction of intracellular CFU after 72 hrs; assay type: functional
How it was run: (§5)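 THP-1 macrophages are infected with the SCV strain, then extracellular bacteria are eliminated after phagocytosis. Drug is added at total concentrations mimicking human serum Cmax for 5, 24 or 72 h. Lysates are plated on brain heart infusion agar and counted after 48 h. Read-out is Δlog CFU/mg cell protein from the postphagocytosis inoculum; no drug-free control is run at 72 h.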

Staphylococcus aureus [16] = assay: Antibacterial activity against Staphylococcus aureus SCV isolated from cystic fibrosis patient infected in human THP-1 cells assessed as log reduction of intracellular CFU after 5 hrs; assay type: functional; how it was run: as §5
Staphylococcus aureus [17] = assay: Antibacterial activity against Staphylococcus aureus SCV isolated from cystic fibrosis patient infected in human THP-1 cells assessed as log reduction of intracellular CFU after 24 hrs; assay type: functional

Compound | Cmax [1] | MIC (Staphylococcus aureus [2]) | MIC (Staphylococcus aureus [3]) | MIC (Staphylococcus aureus [4]) | Activity (Staphylococcus aureus [5]) | MIC (Staphylococcus aureus [6]) | MIC (Staphylococcus aureus [7]) | fraction unbound [8] | MIC (Staphylococcus aureus [9]) | log10cfu (Staphylococcus aureus [10]) | Activity (Staphylococcus aureus [11]) | Activity (Staphylococcus aureus [12]) | Cmax (Plasma [13]) | Fu (Plasma [14]) | log10cfu (Staphylococcus aureus [15]) | log10cfu (Staphylococcus aureus [16]) | log10cfu (Staphylococcus aureus [17])
CCCCCCCCCCNCCN[C@@]1(C)C[C@H](O[C@H]2[C@H](Oc3c4cc5cc3Oc3ccc(cc3Cl)[C@@H](O)[C@@H](NC(=O)[C@@H](CC(C)C)NC)C(=O)N[C@@H](CC(N)=O)C(=O)N[C@H]5C(=O)N[C@H]3C(=O)N[C@H](C(=O)N[C@H](C(=O)O)c5cc(O)c(CNCP(=O)(O)O)c(O)c5-c5cc3ccc5O)[C@H](O)c3ccc(c(Cl)c3)O4)O[C@H](CO)[C@@H](O)[C@@H]2O)O[C@@H](C)[C@H]1O [TELAVANCIN] | 90000 ng/mL | 0.125 µg/mL (≈ 0.0712 µM) | 0.125 µg/mL | 0.125 µg/mL (≈ 0.0712 µM) | Active | 0.125 µg/mL (≈ 0.0712 µM) | 0.125 µg/mL (≈ 0.0712 µM) | 0.07 | 0.125 µg/mL (≈ 0.0712 µM) | – | – | – | – | – | – | – | –
CC(=O)NC[C@H]1CN(c2ccc(N3CCOCC3)c(F)c2)C(=O)O1 [LINEZOLID] | 16000 ng/mL | – | – | – | Active | – | – | 0.31 | – | 1 | – | – | – | – | – | – | –
CN[C@H](CC(C)C)C(=O)N[C@H]1C(=O)N[C@@H](CC(N)=O)C(=O)N[C@H]2C(=O)N[C@H]3C(=O)N[C@H](C(=O)N[C@H](C(=O)O)c4cc(O)cc(O)c4-c4cc3ccc4O)[C@H](O)c3ccc(c(Cl)c3)Oc3cc2cc(c3O[C@@H]2O[C@H](CO)[C@@H](O)[C@H](O)[C@H]2O[C@H]2C[C@](C)(N)[C@H](O)[C@H](C)O2)Oc2ccc(cc2Cl)[C@H]1O [VANCOMYCIN] | 50000 ng/mL | – | – | – | Active | – | – | 0.5 | – | – | Active | Active | – | – | – | – | –
CCCCCCCCCC(=O)N[C@@H](Cc1c[nH]c2ccccc12)C(=O)N[C@H](CC(N)=O)C(=O)N[C@@H](CC(=O)O)C(=O)N[C@@H]1C(=O)NCC(=O)N[C@@H](CCCN)C(=O)N[C@@H](CC(=O)O)C(=O)N[C@H](C)C(=O)N[C@@H](CC(=O)O)C(=O)NCC(=O)N[C@H](CO)C(=O)N[C@@H]([C@H](C)CC(=O)O)C(=O)N[C@@H](CC(=O)c2ccccc2N)C(=O)O[C@@H]1C | 57000 ng/mL | 0.125 µg/mL (≈ 0.0771 µM) | 0.25 µg/mL | 0.125 µg/mL (≈ 0.0771 µM) | Active | 0.25 µg/mL (≈ 0.154 µM) | 0.125 µg/mL (≈ 0.0771 µM) | 0.1 | 0.25 µg/mL (≈ 0.154 µM) | – | – | – | – | – | – | – | –
GENTAMICIN [listing 1 of 2 here] | – | – | – | – | – | – | – | – | – | – | – | – | 18000 ng/mL | 100% | – | – | –
Cc1onc(-c2ccccc2)c1C(=O)N[C@@H]1C(=O)N2[C@@H]1SC(C)(C)[C@@H]2C(=O)O [OXACILLIN] | 64000 ng/mL | 0.5 µg/mL (≈ 1.25 µM) | 0.25 µg/mL | 0.125 µg/mL (≈ 0.311 µM) | Active | 0.25 µg/mL (≈ 0.623 µM) | 0.03 µg/mL (≈ 0.0747 µM) | 0.07 | 0.015 µg/mL (≈ 0.0374 µM) | – | Active | Active | – | – | – | – | –
GENTAMICIN [listing 2 of 2 here] | – | – | 0.125 µg/mL | 0.125 µg/mL | Active | – | 8 µg/mL | – | 4 µg/mL | – | – | – | – | – | – | – | –
CN[C@H](CC(C)C)C(=O)N[C@H]1C(=O)N[C@@H](CC(N)=O)C(=O)N[C@H]2C(=O)N[C@H]3C(=O)N[C@H](C(=O)N[C@H](C(=O)O)c4cc(O)cc(O)c4-c4cc3ccc4O)[C@H](O[C@H]3C[C@](C)(N)[C@@H](O)[C@H](C)O3)c3ccc(c(Cl)c3)Oc3cc2cc(c3O[C@@H]2O[C@H](CO)[C@@H](O)[C@H](O)[C@H]2O[C@H]2C[C@](C)(NCc3ccc(-c4ccc(Cl)cc4)cc3)[C@@H](O)[C@H](C)O2)Oc2ccc(cc2Cl)[C@H]1O [ORITAVANCIN] | 25000 ng/mL | 0.03 µg/mL (≈ 0.0167 µM) | 0.015 µg/mL | 0.015 µg/mL (≈ 0.00837 µM) | Active | 0.015 µg/mL (≈ 0.00837 µM) | 0.03 µg/mL (≈ 0.0167 µM) | 0.12 | 0.125 µg/mL (≈ 0.0697 µM) | – | – | – | – | – | 1 | 1 | 2.5
CO[C@H]1/C=C/O[C@@]2(C)Oc3c(C)c(O)c4c(O)c(c(/C=N/N5CCN(C)CC5)c(O)c4c3C2=O)NC(=O)/C(C)=C\C=C\[C@H](C)[C@H](O)[C@@H](C)[C@@H](O)[C@@H](C)[C@H](OC(C)=O)[C@@H]1C [RIFAMPIN] | 18000 ng/mL | 0.002 µg/mL (≈ 0.00243 µM) | 0.002 µg/mL | 0.0005 µg/mL (≈ 0.000608 µM) | Active | 0.0005 µg/mL (≈ 0.000608 µM) | 0.0002 µg/mL (≈ 0.000243 µM) | 0.15 | 0.0005 µg/mL (≈ 0.000608 µM) | – | – | – | – | – | 2 | 1 | –
CCC[C@@H]1C[C@@H](C(=O)N[C@@H]([C@H]2O[C@H](SC)[C@H](O)[C@@H](O)[C@H]2O)[C@H](C)Cl)N(C)C1 [CLINDAMYCIN] | 4000 ng/mL | 0.125 µg/mL (≈ 0.294 µM) | 0.125 µg/mL | 0.125 µg/mL (≈ 0.294 µM) | Active | 0.125 µg/mL (≈ 0.294 µM) | 1 µg/mL (≈ 2.35 µM) | 0.1 | 1 µg/mL (≈ 2.35 µM) | 2 | – | – | – | – | – | – | –
CC(=O)O[C@H]1C[C@@]2(C)[C@@H](C[C@@H](O)[C@H]3[C@@]4(C)CC[C@@H](O)[C@@H](C)[C@@H]4CC[C@@]32C)/C1=C(\CCC=C(C)C)C(=O)O [FUSIDIC ACID] | 30000 ng/mL | 0.125 µg/mL (≈ 0.242 µM) | 0.03 µg/mL | 0.03 µg/mL (≈ 0.0581 µM) | Active | 0.06 µg/mL (≈ 0.116 µM) | 0.125 µg/mL (≈ 0.242 µM) | 0.05 | 0.03 µg/mL (≈ 0.0581 µM) | 1 | Active | Active | – | – | – | – | –
CN(C)c1cc(NC(=O)CNC(C)(C)C)c(O)c2c1C[C@H]1C[C@H]3[C@H](N(C)C)C(O)=C(C(N)=O)C(=O)[C@@]3(O)C(O)=C1C2=O [TIGECYCLINE] | 1000 ng/mL | 0.125 µg/mL (≈ 0.213 µM) | 0.125 µg/mL | 0.125 µg/mL (≈ 0.213 µM) | Active | 0.125 µg/mL (≈ 0.213 µM) | 0.125 µg/mL (≈ 0.213 µM) | 0.2 | 0.125 µg/mL (≈ 0.213 µM) | 1 | – | – | – | – | – | – | –
COc1c(N2C[C@@H]3CCCN[C@@H]3C2)c(F)cc2c(=O)c(C(=O)O)cn(C3CC3)c12 [MOXIFLOXACIN] | 4000 ng/mL | 0.25 µg/mL (≈ 0.623 µM) | 0.125 µg/mL | 0.125 µg/mL (≈ 0.311 µM) | Active | 0.125 µg/mL (≈ 0.311 µM) | 2 µg/mL (≈ 4.98 µM) | – | 2 µg/mL (≈ 4.98 µM) | – | – | – | – | – | 1 | 1 | –

Source: ChEMBL document CHEMBL1687729, “Intracellular activity of antibiotics in a model of human THP-1 macrophages infected by a Staphylococcus aureus small-colony variant strain isolated from a cystic fibrosis patient: pharmacodynamic evaluation and comparison with isogenic normal-phenotype and revertant strains” (Antimicrob Agents Chemother, 2009)
